The test system of data set [1] is Candida albicans. The data set can be described thus: Antifungal activity against Candida albicans after 24 hrs by assay.
A short description of data set [2]: Inhibition of Candida glabrata DHFR using dihydrofolate as substrate preincubated for 5 mins followed by substrate addition in presence of NADPH. More on the design: species or system Nakaseomyces glabratus. In a few lines: (§1)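 Racemic inhibitor from DMSO stock (<2% DMSO in assay) was preincubated 5 min with enzyme and 100 μM NADPH. NADPH consumption was followed at 340 nm for 1 min at 25 °C, in triplicate.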

Data set [3] can be described thus: Kinetic solubility of the compound in water after 30 mins by HPLC analysis. In kind it is physicochemical. Conditions: read-out: Kinetic_solubility.
Data set [4] deals with Candida albicans. Kind of data set: Antifungal activity against Candida albicans NCCLS84 after 24 hrs by XTT assay. Type of data set: functional. The note with it: SC5314, 24 h, in the assay text read “SC5314” for “NCCLS84”. In general terms: Tetrazolium assays rely on reduction of a dye to a coloured formazan, in cell work by metabolically active cells.
Data set [5] has as its system Nakaseomyces glabratus. The data set can be described thus: Antifungal activity against Candida glabrata NCCLS84 after 24 hrs by Alamar Blue assay. The note with it: NCCLS84, 24 h.
The subject of data set [6] is MCF10. Kind of data set: Cytotoxicity against human MCF10 cells. Type of data set: cell-based.
In data set [7] the target is T1, Dihydrofolate reductase (Candida albicans, UniProt P22906).
T1 sequence (P22906 whole entry): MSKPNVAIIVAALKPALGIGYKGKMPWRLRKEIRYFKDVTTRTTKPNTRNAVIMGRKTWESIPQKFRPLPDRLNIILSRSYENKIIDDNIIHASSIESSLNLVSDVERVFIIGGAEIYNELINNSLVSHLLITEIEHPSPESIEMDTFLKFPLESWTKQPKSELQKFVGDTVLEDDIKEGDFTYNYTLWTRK
Kind of data set: Inhibition of Candida albicans DHFR using dihydrofolate as substrate preincubated for 5 mins followed by substrate addition in presence of NADPH. Put shortly:
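Consumption of NADPH followed at 340 nm for 1 min at 25 °C. Buffer: 20 mM TES pH 7.0, 50 mM KCl, 10 mM 2-mercaptoethanol, 0.5 mM EDTA, 1 mg/mL BSA. Saturating 100 μM NADPH and 100 μM dihydrofolate, limiting enzyme. Racemic inhibitor was added from DMSO stocks at under 2% DMSO final. Triplicate runs.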

Data set [8] is described as follows: Selectivity ratio of IC50 for human DHFR to IC50 for Candida albicans DHFR.
Data set [9] in a line: Selectivity ratio of IC50 for human DHFR to IC50 for Candida glabrata DHFR.
Data set [10] concerns the target T2, Dihydrofolate reductase (Homo sapiens, UniProt P00374).
T2 sequence (P00374 whole entry): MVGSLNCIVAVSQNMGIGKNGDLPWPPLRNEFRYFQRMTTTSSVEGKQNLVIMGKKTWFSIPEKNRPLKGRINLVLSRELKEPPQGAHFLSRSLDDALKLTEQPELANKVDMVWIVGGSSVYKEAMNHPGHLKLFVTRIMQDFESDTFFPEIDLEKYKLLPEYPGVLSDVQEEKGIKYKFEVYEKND
The data set can be described thus: Inhibition of human DHFR using dihydrofolate as substrate preincubated for 5 mins followed by substrate addition in presence of NADPH. Put shortly:
as §1

Data set [11] has as its system Candida albicans. Kind of data set: Antifungal activity against Candida albicans after 24 hrs by assay in presence of 0.01% Triton X-100.
Data set [12] has as its system Candida albicans. The data set can be described thus: Antifungal activity against Candida albicans NCCLS84 at 100 ug/ml after 24 hrs by XTT assay. In kind it is functional, organism-based.
Data set [13] can be described thus: Kinetic solubility of the compound in water after 30 mins by HPLC analysis in presence of 0.02% HPMC. In kind it is physicochemical. Conditions: water with 0.02% HPMC; read-out: Kinetic_solubility.

Structures are written as SMILES. Converted amounts (≈) assume the structure as drawn. The source made the active and inactive calls. The rule behind the calls is not given here.

One may read the MIC as the least concentration at which growth counts as inhibited. The term IC50 denotes the point on the concentration scale where inhibition reaches its midpoint.

For `CCc1nc(N)nc(N)c1C#CC(C)c1ccc(-c2ccc(N(C)C)cc2)cc1OC` (stereo unspecified), the MIC entry in data set [1] was “inactive”.
`CCc1nc(N)nc(N)c1C#CC(C)c1cnc(-c2ccccc2)nc1` (stereo unspecified): the IC50 in data set [2] worked out at 22 nM; in data set [6], 216000 nM. Besides, the solubility kinetic at 0.5 h in data set [3] amounted to 60 µg/mL (≈ 174 µM). The MIC was 0.19 µg/mL (≈ 0.552 µM) in data set [4] and 0.78 µg/mL (≈ 2.26 µM) in data set [5].
As to `CCc1nc(N)nc(N)c1C#CC(C)c1ccc(-c2ccccc2)cc1OC` (stereo unspecified), the IC50 in data set [2] is 31 nM; in data set [7], 49 nM; in data set [10] it was 172 nM. The MIC in [4] came to 6.3 µg/mL (≈ 16.9 µM); in data set [5] it was 1.6 µg/mL (≈ 4.3 µM). Further, the Ratio IC50 in data set [8] came out at 4; in data set [9], 6.
Turning to `CCc1nc(N)nc(N)c1C#CC(C)c1ccc(-c2ccc(F)cc2)cc1OC` (stereo unspecified), the values for the IC50 in data set [7], in [6] and in data set [10] were 43 nM, 60000 nM and 148 nM, respectively. The MIC in data set [4] was 1.8 µg/mL (≈ 4.61 µM); in data set [5], 7.5 µg/mL (≈ 19.2 µM).
With `CCc1nc(N)nc(N)c1C#CC(C)c1ccc(-c2ccccc2)nc1` (stereo unspecified), the IC50 in [2] was found to be 23 nM; in data set [6], 148000 nM. Moreover, the solubility kinetic at 0.5 h in [3] is 20 µg/mL (≈ 58.2 µM). Moreover, the MIC in data set [4] came out at 0.39 µg/mL (≈ 1.14 µM); in data set [5], 0.78 µg/mL (≈ 2.27 µM).
Consider `COc1cc(C(C)C#Cc2c(C)nc(N)nc2N)c(OC)cc1-c1ccccc1` (stereo unspecified), for which the IC50 in data set [2] was 8.2 nM; in data set [7], 36 nM; in data set [10] it was 314 nM. In addition, the MIC is 3.1 µg/mL (≈ 7.98 µM) in [4] and 1.6 µg/mL (≈ 4.12 µM) in [5].
`CCc1nc(N)nc(N)c1C#CC(C)c1ccc(-c2ccc(C#N)cc2)cc1OC` (stereo unspecified): the IC50 in data set [6] is 50000 nM.
Consider `CCc1nc(N)nc(N)c1C#CC(C)c1ccc(-c2ccc(C)cc2)nc1` (stereo unspecified), for which the IC50 in data set [2] stood at 27 nM. Also, the solubility kinetic at 0.5 h in data set [3] was 15 µg/mL (≈ 42 µM). Moreover, the figures for the MIC in data set [4] and in data set [5] were 0.39 µg/mL (≈ 1.09 µM) and 0.2 µg/mL (≈ 0.56 µM), respectively. The outcome in [11] was Active.
Regarding `CCc1nc(N)nc(N)c1C#CC(C)c1ccc(-c2ccc(O)cc2)cc1OC` (stereo unspecified), the outcome in data set [12] was inactive. In [6], this molecule showed an IC50 of 148000 nM.
Take `CCc1nc(N)nc(N)c1C#CC(C)c1ccc(-c2ccc(C)cc2)cc1OC` (stereo unspecified): the IC50 in data set [2] amounted to 22 nM; in data set [7] it was 48 nM; in [10] it was 208 nM. Moreover, the MIC turned out to be 3.1 µg/mL (≈ 8.02 µM) in data set [4] and 1.6 µg/mL (≈ 4.14 µM) in data set [5]. For the same molecule, the Ratio IC50 in [8] turned out to be 4; in data set [9], 9.
For the molecule `CCc1nc(N)nc(N)c1C#CC(C)c1ccc(-c2ccc(OC(N)=O)cc2)cc1OC` (stereo unspecified), the MIC result in [1] is “inactive”.
Regarding `COc1cc(-c2ccccc2)cc(C(C)C#Cc2c(C)nc(N)nc2N)c1` (stereo unspecified), in data set [2], the IC50 was 7.3 nM. In data set [4], the MIC turned out to be 23 µg/mL (≈ 64.2 µM).
As to `COc1cc(-c2ccccc2)ccc1C(C)C#Cc1c(C)nc(N)nc1N` (stereo unspecified), the IC50 in data set [7] was 20 nM; in [6], 74000 nM; in data set [10], 340 nM. Also, the figures for the MIC in data set [4] and in data set [5] were 1.6 µg/mL (≈ 4.46 µM) and 0.39 µg/mL (≈ 1.09 µM), respectively. In addition, the solubility kinetic at 0.5 h in [13] was found to be 25 µg/mL.
As for `CCc1nc(N)nc(N)c1C#CC(C)c1cc(OC)cc(-c2ccncc2)c1` (stereo unspecified), the figures for the MIC in data set [4], in data set [5] and in data set [11] were 25 µg/mL (≈ 66.9 µM), 1.3 µg/mL (≈ 3.48 µM) and 6.25 µg/mL, respectively.
Consider `CCc1nc(N)nc(N)c1C#CC(C)c1ccc(-c2ccccc2)cc1` (stereo unspecified), for which the IC50 came to 6 nM in data set [2], 23 nM in data set [7], 505000 nM in data set [6] and 174 nM in data set [10]. Moreover, the MIC was 7.5 µg/mL (≈ 21.9 µM) in data set [4] and 3.1 µg/mL (≈ 9.05 µM) in data set [5].
As to `CCc1nc(N)nc(N)c1C#CC(C)c1ccc(-c2ccncc2)cc1OC` (stereo unspecified), the IC50 in data set [2] came out at 19 nM; in data set [7], 33 nM; in data set [6] it was 216000 nM; in [10], 127 nM. In addition, the MIC in data set [4] stood at 25 µg/mL (≈ 66.9 µM); in [5], 0.78 µg/mL (≈ 2.09 µM).
For `COc1cc(C(C)C#Cc2c(C)nc(N)nc2N)ccc1-c1ccccc1` (stereo unspecified), the MIC in data set [4] came to 6.25 µg/mL (≈ 17.4 µM); in data set [5] it was 0.78 µg/mL (≈ 2.18 µM). This molecule registered an IC50 in data set [6] of 80000 nM.
Consider `CCc1nc(N)nc(N)c1C#CC(C)c1ccc(-c2ccc(C(=O)OC)cc2)cc1OC` (stereo unspecified), for which the midpoint of inhibition in [6], the IC50, lay at 96000 nM.

The values above are taken from ChEMBL document CHEMBL3232887, “Propargyl-linked antifolates are dual inhibitors of Candida albicans and Candida glabrata” (J Med Chem, 2014).
